Experimental data: ChEMBL document CHEMBL2380254, “Optimization of tocotrienols as antiproliferative and antimigratory leads” (Eur J Med Chem, 2013)

Columns and labels:
[1] = tested on: MDA-MB-435; assay: Growth inhibition of human MDA-MB-435 cells assessed as cell growth at 10 uM after 48 hrs by sulforhodamine B assay; format: functional; details: MDA-MB-435, 48 h, read-out: Activity
Method in brief: (§1)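 Single-dose NCI-60 screen: adherent cells in RPMI 1640 with 5% FBS were exposed to 10 µM for 48 h at 37 °C after a 24 h preincubation. They were fixed in situ with cold TCA (10% final), stained with 0.4% SRB in 1% acetic acid, solubilized in 10 mM Tris base, and read at 515 nm. Percent growth was taken relative to time-zero and control plates.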

[2] = tested on: NCI-H23; assay: Growth inhibition of human NCI-H23 cells assessed as cell growth at 10 uM after 48 hrs by sulforhodamine B assay; format: functional; details: NCI-H23, 48 h, read-out: Activity; method in brief: as §1
[3] = tested on: SW-620; assay: Growth inhibition of human SW620 cells assessed as cell growth at 10 uM after 48 hrs by sulforhodamine B assay; format: functional; details: SW-620, 48 h, read-out: Activity
Method in brief: (§2)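 Single-dose NCI-60 test at 10 µM. Cells were grown in RPMI 1640 with 5% FBS and 2 mM L-glutamine, preincubated 24 h, with T0 plates TCA-fixed. Exposure was 48 h at 37 °C, 5% CO2. Cells were fixed with cold TCA (final 10%, 4 °C, 60 min), stained with SRB and read at 515 nm. Percent growth was taken relative to T0 and untreated control; negative values denote cell kill.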

[4] = tested on: COLO 205; assay: Growth inhibition of human COLO205 cells assessed as cell growth at 10 uM after 48 hrs by sulforhodamine B assay; format: functional; details: COLO 205, 48 h, read-out: Activity
Method in brief: (§3)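 NCI-60 single-dose screen at 10 µM: cells in RPMI 1640 with 5% FBS, preincubated 24 h, then exposed 48 h at 37 °C. TCA fixation (16% final for suspension cells), SRB staining, absorbance 515 nm. Percent growth relative to time-zero and untreated control plates; negative values indicate cell kill.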

[5] = tested on: UO-31; assay: Growth inhibition of human UO31 cells after 48 hrs by sulforhodamine B assay; format: functional; details: UO-31, 48 h
Method in brief: (§4)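 NCI-60 five-dose screen. Cells were grown in RPMI 1640 with 5% FBS and 2 mM L-glutamine, plated at 5000–40,000 cells/well and incubated 24 h before dosing, with T0 plates TCA-fixed. DMSO stocks were diluted to doses of […] and exposed 48 h at 37 °C, 5% CO2. Cells were fixed with cold TCA (final 10%, 60 min, 4 °C), stained with 0.4% SRB in 1% acetic acid for 10 min, solubilized in 10 mM trizma base and read at 515 nm. GI50 is where 100×(T−T0)/(C−T0)=50.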

[6] = tested on: HT-29; assay: Growth inhibition of human HT-29 cells assessed as cell growth at 10 uM after 48 hrs by sulforhodamine B assay; format: functional; details: HT-29, 48 h, read-out: Activity; method in brief: as §3
[7] = tested on: OVCAR-8; assay: Growth inhibition of human OVCAR8 cells assessed as cell growth at 10 uM after 48 hrs by sulforhodamine B assay; format: functional; details: OVCAR-8, 48 h, read-out: Activity; method in brief: as §1
[8] = tested on: SF-268; assay: Growth inhibition of human SF268 cells assessed as cell growth at 10 uM after 48 hrs by sulforhodamine B assay; format: functional; details: SF-268, 48 h, read-out: Activity; method in brief: as §1
[9] = tested on: MDA-MB-468; assay: Growth inhibition of human MDA-MB-468 cells after 48 hrs by sulforhodamine B assay; format: functional; details: MDA-MB-468, 48 h
Method in brief: (§5)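 NCI-60 panel cells grown in RPMI 1640 with 5% FBS and 2 mM L-glutamine, seeded at 5000–40,000 cells/well and preincubated 24 h. Five 10-fold dilutions (0.001–100 µM) from DMSO stocks were added for 48 h at 37 °C. Adherent cells were fixed with cold TCA (10% final) for 60 min at 4 °C, stained with 0.4% SRB, and read at 515 nm. GI50 was set where 100×(T−T0)/(C−T0)=50.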

[10] = tested on: MDA-MB-435; assay: Growth inhibition of human MDA-MB-435 cells after 48 hrs by sulforhodamine B assay; format: functional; details: MDA-MB-435, 48 h; method in brief: as §5
[11] = tested on: M14; assay: Growth inhibition of human M14 cells after 48 hrs by sulforhodamine B assay; format: functional; details: M14, 48 h
Method in brief: (§6)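 NCI-60 screen: cells in RPMI 1640 with 5% FBS and 2 mM glutamine, 5000–40,000 cells/well, preincubated 24 h. Five concentrations (10-fold dilutions; 100 to 0.001 µM) applied for 48 h at 37 °C. TCA fixation, SRB stain, absorbance at 515 nm. Time-zero plates included; GI50 where 100×(T−T0)/(C−T0)=50.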

[12] = tested on: SN12C; assay: Growth inhibition of human SN12C cells assessed as cell growth at 10 uM after 48 hrs by sulforhodamine B assay; format: functional; details: read-out: Activity; method in brief: as §2
[13] = tested on: M14; assay: Growth inhibition of human M14 cells assessed as cell growth at 10 uM after 48 hrs by sulforhodamine B assay; format: functional; details: M14, 48 h, read-out: Activity; method in brief: as §3
[14] = tested on: HOP-62; assay: Growth inhibition of human HOP62 cells after 48 hrs by sulforhodamine B assay; format: functional; details: HOP-62, 48 h; method in brief: as §6
[15] = tested on: A549; assay: Growth inhibition of human A549/ATCC cells assessed as cell growth at 10 uM after 48 hrs by sulforhodamine B assay; format: functional; details: A549, 48 h, read-out: Activity; method in brief: as §3
[16] = Growth inhibition of human EKVX cells after 48 hrs by sulforhodamine B assay; format: functional; method in brief: as §6
[17] = tested on: MDA-MB-231; assay: Antiproliferative activity against human MDA-MB-231 cells by MTT assay; format: functional, cell-based
Method in brief: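 Cells plated at 8 × 10^3/well (MDA-MB-231) or 10^4/well (MCF7) in 96-well plates. Compounds fed in media with 5% FBS (MDA-MB-231) or 1% FBS (MCF7). MTT read-out of viable cells.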

[18] = Growth inhibition of human Hs 578T cells after 48 hrs by sulforhodamine B assay; format: functional; method in brief: as §6
[19] = tested on: BT-549; assay: Growth inhibition of human BT549 cells assessed as cell growth at 10 uM after 48 hrs by sulforhodamine B assay; format: functional; details: BT-549, 48 h, read-out: Activity; method in brief: as §3
[20] = tested on: CAKI-1; assay: Growth inhibition of human CAKI-1 cells after 48 hrs by sulforhodamine B assay; format: functional; details: CAKI-1, 48 h; method in brief: as §6
[21] = tested on: UO-31; assay: Growth inhibition of human UO31 cells assessed as cell growth at 10 uM after 48 hrs by sulforhodamine B assay; format: functional; details: UO-31, 48 h, read-out: Activity; method in brief: as §2
[22] = tested on: MDA-MB-231; assay: Growth inhibition of human MDA-MB-231 cells after 48 hrs by sulforhodamine B assay; format: functional; details: MDA-MB-231, 48 h; method in brief: as §5
[23] = tested on: NCI-H522; assay: Growth inhibition of human NCI-H522 cells after 48 hrs by sulforhodamine B assay; format: functional; details: NCI-H522, 48 h; method in brief: as §5
[24] = Growth inhibition of human HCC2998 cells after 48 hrs by sulforhodamine B assay; format: functional; details: HCC 2998, 48 h; method in brief: as §6
[25] = tested on: TK-10; assay: Growth inhibition of human TK10 cells after 48 hrs by sulforhodamine B assay; format: functional; details: TK-10, 48 h; method in brief: as §4

Row | Structure (SMILES) | growth at 10 µM [1] [%] | growth at 10 µM [2] [%] | growth at 10 µM [3] [%] | growth at 10 µM [4] [%] | GI50 [5] [µM] | growth at 10 µM [6] [%] | growth at 10 µM [7] [%] | growth at 10 µM [8] [%] | GI50 [9] [µM] | GI50 [10] [µM] | GI50 [11] [µM] | growth at 10 µM [12] [%] | growth at 10 µM [13] [%] | GI50 [14] [µM] | growth at 10 µM [15] [%] | GI50 [16] [µM] | IC50 [17] [µM] | GI50 [18] [µM] | GI50 [20] [µM] | growth at 10 µM [21] [%] | other results
1 | CC(C)=CCC/C(C)=C/CC/C(C)=C/CC[C@]1(C)CCc2c3c(cc(C)c2O1)OCN(CCCCO)C3 | -31.8 | 54.8 | -79.7 | -76.8 | 12.2 | 2.06 | -13.3 | -70.5 | 15.1 | 17 | 21 | 19.3 | -45.8 | 16.2 | -37.7 | 19.6 | > 5 | 18.5 | 15.2 | 54.9 | growth at 10 µM [19]: 88.2%; GI50 [22]: 17.9 µM; GI50 [23]: 21.9 µM; GI50 [24]: 9.78 µM; GI50 [25]: 15.4 µM
2 | CC(C)=CCC/C(C)=C/CC/C(C)=C/CC[C@]1(C)CCc2c3c(cc(C)c2O1)OCN(CCCCCCCCO)C3 | -76.2 | -20.7 | -46 | -94.5 | 3.46 | -77.2 | -51.9 | -83.1 | 0.591 | 1.16 | 1.14 | -70.7 | -94.7 | 2.7 | -85.3 | 2.98 | 11.7 | 0.938 | 4.07 | -91.5 | GI50 [22]: 1.1 µM; GI50 [23]: 3.75 µM; GI50 [24]: 0.583 µM; GI50 [25]: 4.64 µM
3 | CC(C)=CCC/C(C)=C/CC/C(C)=C/CC[C@]1(C)CCc2c3c(c(C)c(C)c2O1)OCN(CCCCCCCCO)C3 | -21.4 | 56.1 | 10.1 | 14.9 | 2.37 | 31.1 | 72.1 | 54.9 | 2.57 | 3.2 | 3.02 | 65.8 | -24 | 2.81 | 20.2 | 3.04 | > 20 | 2.61 | 4.38 | 27.9 | growth at 10 µM [19]: 109%; GI50 [22]: 2.89 µM; GI50 [23]: 2.91 µM; GI50 [24]: 2.73 µM; GI50 [25]: 3.41 µM
4 | CC(C)=CCC/C(C)=C/CC/C(C)=C/CC[C@]1(C)CCc2c3c(cc(C)c2O1)OCN(CCCCCCO)C3 | -48.1 | -22.3 | -66.3 | -79.6 | 1.52 | -25.8 | -62.8 | -80.2 | 0.629 | 0.967 | 0.979 | 40.3 | -90.8 | 0.877 | -34.7 | 5.31 | > 5 | 0.814 | 3.79 | -37.8 | growth at 10 µM [19]: 41.6%; GI50 [22]: 0.782 µM; GI50 [23]: 4.37 µM; GI50 [24]: 0.663 µM; GI50 [25]: 2.54 µM
5 | CC(C)=CCC/C(C)=C/CC/C(C)=C/CC[C@]1(C)CCc2c3c(c(C)c(C)c2O1)OCN(CCCCCCO)C3 | 22.1 | 47 | -29.4 | 31.8 | 2.27 | 17.4 | 49.9 | 26 | 2.61 | 2.95 | 3.11 | 66.5 | 26 | 2.7 | 38.9 | 2.66 | > 10 | 3.04 | 2.82 | 42.7 | growth at 10 µM [19]: 119%; GI50 [22]: 2.75 µM; GI50 [23]: 3.45 µM; GI50 [24]: 2.62 µM; GI50 [25]: 3.01 µM
